# Reference: ChEMBL document CHEMBL3525900, “Pharmacokinetics, distribution, and metabolism of [14C]sunitinib in rats, monkeys, and humans” (Drug Metab Dispos, 2012)
# Tests used:
# Thymus [1] = test: Drug concentration in female albino rat thymus assessed as radioactivity per gram of tissue at 20 mg/kg administered as single dose via gastric gavage measured after 3 hrs by autoradiographic analysis; type: ADME, organism-based; design: dose 20 mg/kg, dosed compound name [14C]Sunitinib; conditions: in vivo, po
# [2] = Drug concentration in male Lister Hooded pigmented rat eye assessed as radioactivity per gram of tissue at 20 mg/kg administered as single dose via gastric gavage measured after 24 hrs by autoradiographic analysis; type: ADME, organism-based; design: dose 20 mg/kg, dosed compound name [14C]Sunitinib; conditions: in vivo, po
# [3] = Drug recovery in feces of female Sprague-Dawley rat at 15 mg/kg, po administered as single dose during 0 to 72 hrs by liquid scintillation counting; type: ADME, organism-based; design: dose 15 mg/kg, dosed compound name [14C]Sunitinib, route oral; conditions: in vivo
# [4] = Drug concentration in female albino rat bladder assessed as radioactivity per gram of tissue at 20 mg/kg administered as single dose via gastric gavage measured after 6 hrs by autoradiographic analysis; type: ADME, organism-based, Urinary bladder; design: dose 20 mg/kg, dosed compound name [14C]Sunitinib; conditions: in vivo, po
# Summary of the method: (§1)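 Sprague Dawley (albino) rats, ca 7-8 weeks old, received a single gastric-gavage dose of [14C]sunitinib L-malate at 20 mg/kg (15 mg freebase/kg, 100 µCi/kg). One animal per sex killed by CO2 at 3, 6, 24, 72 and 168 h, then frozen in CO2/hexane. 30 µm sagittal sections were cut and freeze-dried. Radioactivity per gram quantified by whole-body autoradiography using regression against standards. LOQ 0.04–0.06 µg freebase equiv/g.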
# [5] = Drug concentration in female albino rat uterus assessed as radioactivity per gram of tissue at 20 mg/kg administered as single dose via gastric gavage measured after 72 hrs by autoradiographic analysis; type: ADME, organism-based; design: dose 20 mg/kg, dosed compound name [14C]Sunitinib; conditions: in vivo, po
# Large intestine = test: Drug concentration in female Lister Hooded pigmented rat large intestine assessed as radioactivity per gram of tissue at 20 mg/kg administered as single dose via gastric gavage measured after 24 hrs by autoradiographic analysis; type: ADME, organism-based; design: dose 20 mg/kg, dosed compound name [14C]Sunitinib; conditions: in vivo, po
# Summary of the method: (§2)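 Lister Hooded (pigmented) rats, ca 7-8 weeks old, acclimated 7 days, given [14C]sunitinib L-malate by gastric gavage at 20 mg/kg (15 mg freebase/kg, 100 µCi/kg). One male and one female killed by CO2 at 24, 72, 168 and 336 h. Carcasses frozen in solid CO2/hexane and embedded in frozen cellulose. 30 µm sagittal cryosections were freeze-dried. Tissue radioactivity measured by quantitative whole-body autoradiography against calibration standards, with background subtracted.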
# Stomach = test: Drug concentration in female albino rat stomach assessed as radioactivity per gram of tissue at 20 mg/kg administered as single dose via gastric gavage measured after 72 hrs by autoradiographic analysis; type: ADME, organism-based; design: dose 20 mg/kg, dosed compound name [14C]Sunitinib; conditions: in vivo, po
# Zone of skin [6] = test: Drug concentration in male Lister Hooded pigmented rat abdomen skin assessed as radioactivity per gram of tissue at 20 mg/kg administered as single dose via gastric gavage measured after 336 hrs by autoradiographic analysis; type: ADME, organism-based; design: dose 20 mg/kg, dosed compound name [14C]Sunitinib; conditions: in vivo, po
# [7] = Drug concentration in male Lister Hooded pigmented rat lachrymal gland assessed as radioactivity per gram of tissue at 20 mg/kg administered as single dose via gastric gavage measured after 168 hrs by autoradiographic analysis; type: ADME, organism-based; design: dose 20 mg/kg, dosed compound name [14C]Sunitinib; conditions: in vivo, po
# [8] = Drug concentration in female Lister Hooded pigmented rat brown fat assessed as radioactivity per gram of tissue at 20 mg/kg administered as single dose via gastric gavage measured after 24 hrs by autoradiographic analysis; type: ADME, organism-based, Brown adipose tissue; design: dose 20 mg/kg, dosed compound name [14C]Sunitinib; conditions: in vivo, po; summary of the method: as §2
# Liver = test: Drug concentration in female albino rat liver assessed as radioactivity per gram of tissue at 20 mg/kg administered as single dose via gastric gavage measured after 3 hrs by autoradiographic analysis; type: ADME, organism-based; design: dose 20 mg/kg, dosed compound name [14C]Sunitinib; conditions: in vivo, po
# Summary of the method: (§3)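 Sprague Dawley albino rats, ca 7-8 weeks old, dosed once by gastric gavage with [14C]sunitinib L-malate (15 mg freebase/kg, 100 µCi/kg). One male and one female killed by CO2 at 3, 6, 24, 72 and 168 h. Carcasses frozen in solid CO2/hexane, embedded and cut into 30 µm sagittal sections, then freeze-dried. Radioactivity quantified by whole-body autoradiography against standards by regression, background subtracted.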
# Homo sapiens [9] = test: Terminal half life as total radioactivity in human plasma at 50 mg, po administered as single dose measured up to 24 hrs by LC/MS/MS analysis; type: ADME, organism-based; design: dosed compound name [14C]Sunitinib; conditions: in vivo
# Spinal cord = test: Drug concentration in male albino rat spinal cord assessed as radioactivity per gram of tissue at 20 mg/kg administered as single dose via gastric gavage measured after 6 hrs by autoradiographic analysis; type: ADME, organism-based; design: dose 20 mg/kg, dosed compound name [14C]Sunitinib; conditions: in vivo, po
# [10] = Drug concentration in male albino rat preputial gland assessed as radioactivity per gram of tissue at 20 mg/kg administered as single dose via gastric gavage measured after 72 hrs by autoradiographic analysis; type: ADME, organism-based; design: dose 20 mg/kg, dosed compound name [14C]Sunitinib; conditions: in vivo, po
# Harderian gland = test: Drug concentration in female albino rat harderian gland assessed as radioactivity per gram of tissue at 20 mg/kg administered as single dose via gastric gavage measured after 6 hrs by autoradiographic analysis; type: ADME, organism-based; design: dose 20 mg/kg, dosed compound name [14C]Sunitinib; conditions: in vivo, po; summary of the method: as §3
# [11] = Drug concentration in male albino rat lachrymal gland assessed as radioactivity per gram of tissue at 20 mg/kg administered as single dose via gastric gavage measured after 24 hrs by autoradiographic analysis; type: ADME, organism-based; design: dose 20 mg/kg, dosed compound name [14C]Sunitinib; conditions: in vivo, po
# Homo sapiens [12] = test: AUC (0 to infinity) as total radioactivity in human plasma at 50 mg, po administered as single dose […] by LC/MS/MS analysis; type: ADME, organism-based; design: dose 50 mg, time infinity, route oral, dosed compound name [14C]Sunitinib; conditions: in vivo
# Summary of the method: (§4)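 Open-label phase I study in 8 subjects given one 50 mg oral dose of [14C]sunitinib (100 µCi). Plasma total radioactivity was counted by scintillation on triplicate 0.25 mL aliquots. Sunitinib was quantified by LC-MS-MS. Noncompartmental analysis: Cmax read directly, terminal t½ = ln(2)/slope of the log-concentration regression, AUC by linear trapezoidal rule to the last detectable concentration.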
# Zone of skin [13] = test: Drug concentration in male albino rat abdomen skin assessed as radioactivity per gram of tissue at 20 mg/kg administered as single dose via gastric gavage measured after 3 hrs by autoradiographic analysis; type: ADME, organism-based; design: dose 20 mg/kg, dosed compound name [14C]Sunitinib; conditions: in vivo, po
# Lung = test: Drug concentration in female Lister Hooded pigmented rat lung assessed as radioactivity per gram of tissue at 20 mg/kg administered as single dose via gastric gavage measured after 24 hrs by autoradiographic analysis; type: ADME, organism-based; design: dose 20 mg/kg, dosed compound name [14C]Sunitinib; conditions: in vivo, po; summary of the method: as §2
# [14] = Drug concentration in male albino rat testis assessed as radioactivity per gram of tissue at 20 mg/kg administered as single dose via gastric gavage measured after 168 hrs by autoradiographic analysis; type: ADME, organism-based; design: dose 20 mg/kg, dosed compound name [14C]Sunitinib; conditions: in vivo, po
# Adrenal = test: Drug concentration in female albino rat adrenal assessed as radioactivity per gram of tissue at 20 mg/kg administered as single dose via gastric gavage measured after 6 hrs by autoradiographic analysis; type: ADME, organism-based; design: dose 20 mg/kg, dosed compound name [14C]Sunitinib; conditions: in vivo, po; summary of the method: as §1
# Homo sapiens [15] = test: Cmax as total radioactivity in human plasma at 50 mg, po administered as single dose measured up to 24 hrs by LC/MS/MS analysis; type: ADME, organism-based; design: dose 50 mg, dosed compound name [14C]Sunitinib, route oral; conditions: in vivo; summary of the method: as §4
# Brain = test: Drug concentration in female albino rat brain assessed as radioactivity per gram of tissue at 20 mg/kg administered as single dose via gastric gavage measured after 6 hrs by autoradiographic analysis; type: ADME, organism-based; design: dose 20 mg/kg, dosed compound name [14C]Sunitinib; conditions: in vivo, po; summary of the method: as §1
# [16] = Drug concentration in male albino rat bladder assessed as radioactivity per gram of tissue at 20 mg/kg administered as single dose via gastric gavage measured after 24 hrs by autoradiographic analysis; type: ADME, organism-based, Urinary bladder; design: dose 20 mg/kg, dosed compound name [14C]Sunitinib; conditions: in vivo, po
# Thymus [17] = test: Drug concentration in male Lister Hooded pigmented rat thymus assessed as radioactivity per gram of tissue at 20 mg/kg administered as single dose via gastric gavage measured after 24 hrs by autoradiographic analysis; type: ADME, organism-based; design: dose 20 mg/kg, dosed compound name [14C]Sunitinib; conditions: in vivo, po
# Thymus [18] = test: Drug concentration in female albino rat thymus assessed as radioactivity per gram of tissue at 20 mg/kg administered as single dose via gastric gavage measured after 6 hrs by autoradiographic analysis; type: ADME, organism-based; design: dose 20 mg/kg, dosed compound name [14C]Sunitinib; conditions: in vivo, po
# Small intestine = test: Drug concentration in female albino rat small intestine assessed as radioactivity per gram of tissue at 20 mg/kg administered as single dose via gastric gavage measured after 6 hrs by autoradiographic analysis; type: ADME, organism-based; design: dose 20 mg/kg, dosed compound name [14C]Sunitinib; conditions: in vivo, po
# [19] = Drug concentration in female albino rat thyroid gland assessed as radioactivity per gram of tissue at 20 mg/kg administered as single dose via gastric gavage measured after 3 hrs by autoradiographic analysis; type: ADME, organism-based; design: dose 20 mg/kg, dosed compound name [14C]Sunitinib; conditions: in vivo, po
compound,measurement,setting,value
CCN(CC)CCNC(=O)c1c(C)[nH]c(/[14CH]=C2\C(=O)Nc3ccc(F)cc32)c1C.O=C(O)C[C@H](O)C(=O)O,Radiolabel recovery,Thymus [1],9.36 ugequiv
same,Radiolabel recovery,[2],7.8 ugequiv
same,Radiolabel recovery,[3],71.1%
same,Radiolabel recovery,[4],6.2 ugequiv
same,Radiolabel recovery,[5],0.12 ugequiv
same,Radiolabel recovery,Large intestine,0.78 ugequiv
same,Radiolabel recovery,Stomach,0.15 ugequiv
same,Radiolabel recovery,Zone of skin [6],0.3 ugequiv
same,Radiolabel recovery,[7],0.06 ugequiv
same,Radiolabel recovery,[8],0.73 ugequiv
same,Radiolabel recovery,Liver,19.89 ugequiv
same,beta t1/2,Homo sapiens [9],28.2 h
same,Radiolabel recovery,Spinal cord,0.29 ugequiv
same,Radiolabel recovery,[10],0.13 ugequiv
same,Radiolabel recovery,Harderian gland,14.12 ugequiv
same,Radiolabel recovery,[11],4.7 ugequiv
same,AUC,Homo sapiens [12],2537.1 ng.Eq.hr/ml
same,Radiolabel recovery,Zone of skin [13],2.81 ugequiv
same,Radiolabel recovery,Lung,2.79 ugequiv
same,Radiolabel recovery,[14],0.3 ugequiv
same,Radiolabel recovery,Adrenal,26.74 ugequiv
same,Cmax,Homo sapiens [15],67.4 ngequiv/ml
same,Radiolabel recovery,Brain,0.43 ugequiv
same,Radiolabel recovery,[16],0.35 ugequiv
same,Radiolabel recovery,Thymus [17],0.67 ugequiv
same,Radiolabel recovery,Thymus [18],9.8 ugequiv
same,Radiolabel recovery,Small intestine,10.28 ugequiv
same,Radiolabel recovery,[19],18.64 ugequiv
